Reference: ChEMBL document CHEMBL4651341, “The discovery of a novel series of compounds with single-dose efficacy against juvenile and adult Schistosoma species” (PLoS Negl Trop Dis, 2021)
Values after ≈ are worked out from the molar mass of the structure shown.

How the values were obtained:
[1] = system: Schistosoma mansoni; test: Concentration required to kill 50% of 42 day old worms 5 days after drug treatment.; type: functional, organism-based; settings: Puerto Rican, 120 h
Outline: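 Adult S. mansoni were perfused from CD1 mice 6 weeks post-infection and washed. They were cultured 3 pairs per well in 1 mL DMEM with 2 mM glutamine, penicillin/streptomycin and 10% FCS […] at 37 °C, 5% CO2. Viability of individual worms was scored on day 5 (120 h).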

[2] = system: Schistosoma mansoni; test: Concentration required to kill 50% of 21 day old worms 5 days after drug treatment.; type: functional, organism-based; settings: Puerto Rican, 120 h
Outline: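 Juvenile S. mansoni (Puerto Rican strain) were perfused from CD1 mice 3 weeks post-infection and washed. They were cultured 6–8 per well in 200 µL DMEM with 2 mM glutamine, penicillin/streptomycin and 10% FCS at 37 °C, 5% CO2. Viability of individual worms was scored on day 5 after dosing (120 h).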

[3] = Concentration required to kill 50% MRC-5 cells as detected by Alamar blue staining; type: toxicity, cell-based, MRC5; settings: homo sapiens, read-out: TC50 (the source's name)
[4] = Partition coefficient of compound between n-octanol and PBS (pH7.4); type: physicochemical; settings: octanol/water, pH 7.4
Outline: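 Shake-flask method using octanol and PBS pH 7.4, each pre-saturated with the other. Compound was shaken 2 h at 850 rpm, 25 °C, then the phases were separated by centrifugation and both layers diluted and analysed by LC-MS/MS. LogD = log(octanol AUC × relative dilution / buffer AUC).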

[5] = Mean oral bioavailability in Swiss albino male mice at […] per compound (administered in a mixture of 5 compounds to 3 mice) assessed by LCMS/MS.; note: dose 2.5 mg/kg; type: ADME, organism-based; settings: male, Swiss albino, mouse, in vivo, read-out: Bioavailability
[6] = Mean AUC inf in Swiss albino male mice at 1 mg/kg per compound (administered iv in a mixture of 5 compounds to 3 mice) assessed by LCMS/MS.; type: ADME, organism-based; settings: male, Swiss albino, mouse, in vivo
Outline: (§1)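 Male Swiss albino mice (~30 g), 3 per experiment, mostly dosed as mixtures of 5 compounds iv via the lateral tail vein. Vehicle: 10% DMSO/90% 50 mM Na2HPO4 with 0.5% Tween-80. Blood sampled at 5, 15, 30 min and 1, 2, 4, 8, 24 h. Plasma stored at −20 °C and quantified by LC-MS after acetonitrile precipitation.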

[7] = Mean observed clearance in Swiss albino male mice at 1 mg/kg per compound (administered iv in a mixture of 5 compounds to 3 mice) assessed by LCMS/MS.; type: ADME, organism-based; settings: male, Swiss albino, mouse, in vivo, read-out: Clearance (converted); outline: as §1
[8] = Mean volume of distribution at steady state in Swiss albino male mice at 1 mg/kg per compound (administered iv in a mixture of 5 compounds to 3 mice) assessed by LCMS/MS.; type: ADME, organism-based; settings: mouse, in vivo, read-out: Volume
Outline: (§2)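 Male Swiss albino mice (~30 g), 3 per experiment, mostly dosed as mixtures of 5 compounds iv via the lateral tail vein. Vehicle: 10% DMSO/90% 50 mM Na2HPO4 with 0.5% Tween-80. Plasma stored at −20 °C and quantified by LC-MS after acetonitrile precipitation.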

[9] = Mean half-life in Swiss albino male mice at 1 mg/kg per compound (administered iv in a mixture of 5 compounds to 3 mice) assessed by LCMS/MS.; type: ADME, organism-based; settings: mouse, in vivo; outline: as §2
[10] = Mean plasma concentration at 24h in Swiss albino male mice at […] per compound (administered orally in a mixture of 5 compounds to 3 mice) assessed by LCMS/MS.; type: ADME, organism-based; settings: mouse, po
[11] = Mean plasma concentration at 4h in Swiss albino male mice at […] per compound (administered orally in a mixture of 5 compounds to 3 mice) assessed by LCMS/MS.; type: ADME, organism-based; settings: mouse, po
[12] = Mean time to peak plasma concentration in Swiss albino male mice at […] per compound (administered orally in a mixture of 5 compounds to 3 mice) assessed by LCMS/MS.; type: ADME, organism-based; settings: mouse, po
[13] = Plasma protein binding determined at 10uM by LC-MS/MS.; type: ADME, cell-free; settings: mouse
Outline: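 Equilibrium dialysis of plasma spiked at 10 µM (0.1% DMSO) against PBS pH 7.4, 6 h at 37 °C, duplicates. Both chambers analysed by LC-MS/MS after acetonitrile precipitation. % free = buffer/plasma area ratio; recovery also calculated.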

[14] = Percentage of parent compound remaining after incubation for 30 minutes with cyropreserved mouse hepatocytes at a concentration of 1uM compound and […], determined by LCMS; type: ADME, tissue-based, Hepatocyte; settings: cryopreserved mouse hepatocytes, read-out: Stability
Outline: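 Compound was incubated at 1 µM final (2 µM working solution mixed 1:1 with hepatocyte suspension) in supplemented KHB pH 7.4. Conditions: 37 °C, 5% CO2, gentle mixing, duplicates. Reaction quenched with ice-cold acetonitrile containing standard; analysed by LC-MS/MS. % remaining = AUC at t / AUC at T0.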

[15] = Solubility at 25 degC of compound (diluted from DMSO) in PBS at pH 7.4 determined after 24h (1h sonication, 22h shaking, 1h sonication) by LCMS/MS; type: physicochemical
[16] = Concentration required to kill 50% HepG2 cells as detected by MTT staining; type: toxicity, cell-based; settings: homo sapiens, read-out: TC50 (the source's name)

SMILES: COc1ccc(-c2cnc3cnc(-c4cccc(OC)c4)cn23)cc1
- EC50 [1]: 6.75 µM
- EC50 [2]: 12.6 µM
- CC50 [3]: > 49.9 µM

SMILES: CC(C)Oc1cccc(-c2ccc3nnc(-c4ccc(O)cc4)n3c2)c1
- EC50 [2]: > 25 µM
- CC50 [3]: > 50 µM

SMILES: Oc1ccc(-c2cnc3ccc(-c4cccc(C(F)(F)F)c4)nn23)c(F)c1
- EC50 [1]: > 25 µM
- EC50 [2]: > 25 µM
- CC50 [3]: > 50 µM

SMILES: COc1ccc(-c2nnc3ccc(-c4cccc(C(C)C)c4)cn23)cc1
- Lipophilicity [4]: 4.71 =
- EC50 [2]: 24.2 µM
- CC50 [3]: 40.8 µM

SMILES: CC(C)c1nc2cnc(-c3cccc(C(F)(F)F)c3)cn2c1-c1ccc(OP(=O)(O)O)cc1F
- bioavailability [5]: 5.44%
- AUC(0-inf) [6]: 131 ng·h/mL
- clearance [7]: 69 mL/min/kg
- Vd [8]: 1.26 L/kg
- half-life [9]: 31.7 min
- concentration at 24 h [10]: 0.1 ng/mL
- concentration at 4 h [11]: 5.46 ng/mL
- Tmax [12]: 15 min
- Binding [13]: 96.805%
- Lipophilicity [4]: 0.075 =
- remaining at 0.5 h, 1 µM [14]: 39.6%
- solubility kinetic at 24 h [15]: 204 µM (≈ 101 µg/mL)
- EC50 [1]: < 0.0488 µM
- EC50 [2]: 0.127 µM
- CC50 [16]: 9.2 µM

SMILES: COc1ccc(-c2cnc3cnc(-c4cccc(C(C)C)c4)cn23)cc1
- Lipophilicity [4]: 5.36 =
- EC50 [1]: 1.85 µM
- EC50 [2]: 2.43 µM
- CC50 [3]: 9.04 µM

SMILES: COc1ccc(-c2c(C)nn3cnc(-c4cccc(C(F)(F)F)c4)cc23)cc1O
- AUC(0-inf) [6]: 43.2 ng·h/mL
- clearance [7]: 195 mL/min/kg
- Vd [8]: 3.18 L/kg
- half-life [9]: 14.4 min
- concentration at 24 h [10]: 0.1 ng/mL
- concentration at 4 h [11]: 0.1 ng/mL
- Binding [13]: 99.935%
- Lipophilicity [4]: 3.73 =
- remaining at 0.5 h, 1 µM [14]: 45.1%
- solubility kinetic at 24 h [15]: 29.8 µM (≈ 11.9 µg/mL)
- EC50 [2]: 0.785 µM

SMILES: Cc1nc2cnc(-c3cccc(C(F)(F)F)c3)cn2c1-c1ccc(O)cc1F
- remaining at 0.5 h, 1 µM [14]: 31.5%
- solubility kinetic at 24 h [15]: 3.49 µM (≈ 1.35 µg/mL)
- EC50 [1]: 0.29 µM
- EC50 [2]: < 0.614 µM
- CC50 [3]: 18.7 µM

SMILES: COc1ccc(-c2cnc3cnc(-c4cccc(Cl)c4)cn23)cc1
- EC50 [1]: 12.2 µM
- EC50 [2]: 13.1 µM
- CC50 [3]: > 50 µM

SMILES: COc1ccc(-c2cnc3ccc(-c4cccc(C(C)C)c4)nn23)cc1O
- EC50 [1]: 5.59 µM
- EC50 [2]: 8.26 µM
- CC50 [3]: 11.3 µM
- CC50 [16]: 9.24 µM

SMILES: CC(C)Oc1cccc(-c2cn3c(-c4ccnc(C(F)(F)F)c4)cnc3cn2)c1
- EC50 [1]: > 25 µM
- EC50 [2]: > 25 µM
- CC50 [3]: > 49.2 µM

SMILES: CC(C)c1cccc(-c2ccc3nnc(-c4cccc(NS(C)(=O)=O)c4)n3c2)c1
- EC50 [2]: 24.6 µM
- CC50 [3]: > 50 µM

SMILES: COc1ccc(-c2nnc3ccc(-c4cccc(C(C)C)c4)cn23)cn1
- EC50 [2]: 24.2 µM
- CC50 [3]: 45.8 µM

SMILES: COc1ccc(-c2cnc3cnc(-c4cccc(OC(C)C)c4)cn23)c(OC)c1
- EC50 [1]: 12.7 µM
- EC50 [2]: 12.5 µM
- CC50 [3]: > 48.9 µM

SMILES: COc1ccc(-c2c(C(C)C)nc3cnc(-c4cccc(C(F)(F)F)c4)cn23)cc1OP(=O)(O)O
- AUC(0-inf) [6]: 25 ng·h/mL
- clearance [7]: 345 mL/min/kg
- Vd [8]: 4.06 L/kg
- half-life [9]: 22.6 min
- concentration at 24 h [10]: 0.1 ng/mL
- concentration at 4 h [11]: 0.1 ng/mL
- Binding [13]: 96.79%
- Lipophilicity [4]: 0.09 =
- remaining at 0.5 h, 1 µM [14]: 51.1%
- solubility kinetic at 24 h [15]: 209 µM (≈ 106 µg/mL)
- EC50 [2]: 0.241 µM
- CC50 [16]: 19.2 µM

SMILES: COc1ccc(-c2nnc3ccc(-c4cccc5c4OCC5)cn23)cc1OC
- EC50 [2]: 24.8 µM
- CC50 [3]: 27.6 µM
